Broadly, the IC50 is the concentration needed to halve the response being measured.

The experiment deals with T1, Tumor necrosis factor ligand superfamily member 11 (Mus musculus, UniProt O35235).
T1 sequence (O35235 whole entry): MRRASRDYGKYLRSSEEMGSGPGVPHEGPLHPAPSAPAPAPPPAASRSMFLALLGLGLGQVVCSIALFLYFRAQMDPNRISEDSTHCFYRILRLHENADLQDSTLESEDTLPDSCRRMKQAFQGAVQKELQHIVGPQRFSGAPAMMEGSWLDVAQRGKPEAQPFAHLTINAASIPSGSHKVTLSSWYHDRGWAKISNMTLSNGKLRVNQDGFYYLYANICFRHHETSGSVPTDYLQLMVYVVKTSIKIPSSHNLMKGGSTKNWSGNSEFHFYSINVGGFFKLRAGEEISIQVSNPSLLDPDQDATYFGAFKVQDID
The experiment can be described thus: Inhibition of recombinant mouse RANKL-induced TRAP activity in mouse RAW264.7 cells using 4-nitrophenyl phosphate as TRAP substrate preincubated for 4 days followed by substrate addition measured after 15 mins by ELISA reader analysis. Summed up: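 RAW264.7 cells (2 × 10⁴ per well) were cultured 4 days in α-MEM with 10% FBS, 2 mM L-glutamine and murine RANKL 100 ng/mL, with or without compound. Cells were lysed in 0.1% Triton X-100/50 mM Tris-HCl pH 7.2 on ice. They were incubated with 2 mg/mL 4-nitrophenyl phosphate in 0.09 M citrate for 15 min at 37 °C, stopped with 0.1 N NaOH, and read at 405 nm. Protein was measured by BCA.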
Take `O=c1oc2ccc(-c3ccc(F)cc3F)cc2c(=O)n1-c1cccc(C(F)(F)F)c1`: the IC50 is 4.29 µM.
For `C#Cc1cccc(-n2c(=O)oc3ccc(-c4ccc(F)cc4F)cc3c2=O)c1` the value was 3.7 µM; for `O=c1oc2ccccc2c(=O)n1-c1ccc(Cl)cc1F`, 10.6 µM; for `O=c1oc2ccc(-c3ccc(F)cc3F)cc2c(=O)n1-c1cc(F)ccc1F`, 4.31 µM.

Values taken from BindingDB's records for doi:10.1016/j.bmc.2015.06.007 (Taipei Medical University, 2015).
